Results on 97 compounds are retold here after ChEMBL document CHEMBL4513216, “Probing the Open Global Health Chemical Diversity Library for Multistage-Active Starting Points for Next-Generation Antimalarials” (ACS Infect Dis, 2020).

The nature of this data set: Toxicity liver stage against HepG2, at 10uM. Type of data set: cell-based. On the set-up: test concentration 10 uM, cell line HepG2-A16-CD81EGFP. To be noted: human, HepG2-A16-CD81EGFP cells; read-out: INHIBITION
A digest of the protocol: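 Uninfected HepG2-A16-CD81EGFP cells, 3 × 10^3 per well, 1536-well, plated on prespotted compound at 10 μM final, parasite-free screening media added to match infected plates; puromycin 10 μM positive, DMSO 0.5% negative; run in parallel with 48 h PbLuc assay at 37 °C, 5% CO2; viability by CellTiter-Glo luminescence, normalized to controls.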
In the case of `NC(=O)Cn1ccc(O)c(Cc2ccc(Cl)cc2Cl)c1=O`, the cytotoxicity at 10 µM is 8.85%.

In the case of `O=C(CCc1ccc(O)cc1)N1CCC(Cc2ccc(CO)cc2)C1` (configuration not stated), the cytotoxicity at 10 µM came to 14.8%.

Turning to `O=C(c1ccccn1)N1CCCC(c2nccn2Cc2ccncc2)C1` (configuration not stated), the cytotoxicity at 10 µM is -14.1%.

On to `CC(c1ccccc1F)N1CCN(C(=O)Cc2ccncc2)CC1` (configuration not stated), for which the cytotoxicity at 10 µM was -2.94%.

As to `CCc1nc(CNc2ccc(-c3nc(C4CC4)no3)cn2)no1`, the cytotoxicity at 10 µM was -6.14%.

For the compound `Cc1ccc(CN(Cc2cccnc2)C2CC(C)(C)NC(C)(C)C2)s1`, the cytotoxicity at 10 µM worked out at 4.94%.

`O=C(O)c1cc2c(nc1-c1ccsc1)CCN(C1CCOC1)CC2` (configuration not stated): the cytotoxicity at 10 µM came out at 15%.

Turning to `COCCS(=O)(=O)c1ncc(CN(C)CC(C)C)n1Cc1ccccc1`, the cytotoxicity at 10 µM is -1.27%.

For the compound `CS(=O)(=O)CCOCCNc1ccc(C#N)cc1F`, the cytotoxicity at 10 µM is -3.34%.

Regarding `Fc1cccc(N2CCc3ncnc(C4CC4)c3CC2)c1`, the cytotoxicity at 10 µM stood at 11.9%.

Take `COc1ccc2c(c1)C(C(=O)N(C)CCc1scnc1C)CC(=O)N2` (configuration not stated): the cytotoxicity at 10 µM was -42.3%.

For the compound `CN1C[C@@H]2CC[C@H]1CN(C(=O)COCc1nc3ccc(F)cc3[nH]1)C2`, the cytotoxicity at 10 µM is -1.88%.

For `COCc1ccc(CNC(=O)CN2CCc3ccccc32)cc1`, the cytotoxicity at 10 µM was found to be 6.68%.

Regarding `Cc1nccn1CC1CCCN(C(=O)Cc2ccsc2)C1` (configuration not stated), the cytotoxicity at 10 µM was 16.2%.

For `COc1cccc(OCCNS(C)(=O)=O)c1`, the cytotoxicity at 10 µM was 13%.

Consider `C1CCC(c2nc3c(c(N4CCN5CCCC5C4)n2)CCNCC3)C1` (configuration not stated), for which the cytotoxicity at 10 µM was -1.1%.

In the case of `CC(=O)N(Cc1noc(C2CC2)n1)C1CCN(Cc2nccn2C)C1` (configuration not stated), the cytotoxicity at 10 µM is -5.65%.

`Cc1csc(C2(NC(=O)NCCN3CCOCC3)CCCC2)n1`: the cytotoxicity at 10 µM was -3.55%.

Take `Cc1cc(F)ccc1S(=O)(=O)N1CCN(C)Cc2ccccc21`: the cytotoxicity at 10 µM is 4.06%.

Consider `CC1COCCN1Cc1noc(C(C)(C)C)n1` (configuration not stated), for which the cytotoxicity at 10 µM was 5.67%.

For `O=C(NCCn1ccnc1)c1ccn(-c2ccc(F)cc2)n1`, the cytotoxicity at 10 µM was -1.03%.

Turning to `Cc1ccccc1C(=O)N1CC[C@H](O)[C@@H](N2CCOCC2)CC1`, the cytotoxicity at 10 µM stood at 5.32%.

Take `Cn1cc(-c2cc(C(F)(F)F)n(CCCN)n2)cn1`: the cytotoxicity at 10 µM was -6.11%.

As to `CCOCc1cncc2c1CCN(C(=O)c1cscn1)C2`, the cytotoxicity at 10 µM is -107%.

As for `CC(C)OCCCNC(=O)N(C)C(C)c1ccc(-n2cncn2)cc1` (configuration not stated), the cytotoxicity at 10 µM was determined as 4.08%.

Regarding `CC(=O)NCCNC(=O)NCC1Cc2ccccc2O1` (configuration not stated), the cytotoxicity at 10 µM is -1.83%.

As for `Cn1cc(C2CCCN2CCc2nc3ccccc3c(=O)[nH]2)cn1` (configuration not stated), the cytotoxicity at 10 µM was -12.9%.

Turning to `Cc1cccc(OCCC(=O)NC(C)c2nnc3n2CCC3)c1` (configuration not stated), the cytotoxicity at 10 µM is -12.8%.

Regarding `CCn1c(N)nc2cc(C(=O)NCCc3nnc(C)s3)cnc21`, the cytotoxicity at 10 µM was -2.46%.

For the compound `Cc1cnccc1NCCn1ccnc1C1CCCCC1`, the cytotoxicity at 10 µM is -4.2%.

Regarding `Cc1nnc(CN2CCCC(c3cc(C(N)=O)[nH]n3)C2)o1` (configuration not stated), the cytotoxicity at 10 µM is -7.32%.

As for `Cn1cnnc1S(=O)(=O)C1CCN(S(=O)(=O)c2c(Cl)cccc2Cl)CC1`, the cytotoxicity at 10 µM was -14.2%.

`COCCN1CCO[C@@H]2CN(C(=O)Cc3cccc(F)c3)CC[C@@H]2C1`: the cytotoxicity at 10 µM was 5.95%.

As to `O=C(CN1CCCCCC1)N1CCc2nnc(C3CCCNC3)n2CC1` (configuration not stated), the cytotoxicity at 10 µM was -5.56%.

Take `Cc1cc(CN2CCN(CC3CC3)[C@@H]3CS(=O)(=O)C[C@@H]32)ccc1F`: the cytotoxicity at 10 µM was -1.37%.

`Cc1nc(NCC23CCCN2CCC3)cc(C2CCCNC2)n1` (configuration not stated): the cytotoxicity at 10 µM is 7.54%.

As for `CN(Cc1cccnc1)C(CO)c1cccc(Br)c1` (configuration not stated), the cytotoxicity at 10 µM was -5.37%.

Turning to `CN1CC(Oc2ccccc2)=NC(SCC(=O)c2ccccc2)=N1`, the cytotoxicity at 10 µM is -6.17%.

Regarding `COC(=O)c1ccc(OCC(=O)N(C)Cc2ccsc2)c(OC)c1`, the cytotoxicity at 10 µM was found to be 5.98%.

Take `CCOc1cccc(NS(=O)(=O)c2cc(C)c(C(=O)O)s2)c1`: the cytotoxicity at 10 µM is -5.28%.

For `c1ccc(N2CCOC3(CCCN(c4ncccn4)C3)C2)nc1` (configuration not stated), the cytotoxicity at 10 µM was -103%.

Take `c1cncc(OC[C@@H]2CCC[C@@]23CN(Cc2nccs2)CCO3)c1`: the cytotoxicity at 10 µM was -63.3%.

Regarding `Cc1cccc(C(C)C)c1NC(=O)CN(C)C(C)c1nccs1` (configuration not stated), the cytotoxicity at 10 µM was -129%.

As for `CCc1noc(C2CCCCN2C(=O)c2cccnc2)n1` (configuration not stated), the cytotoxicity at 10 µM came to 8.52%.

With `COCCNC(=O)[C@@]12CCO[C@@H]1CCN(Cc1ccncc1)C2`, the cytotoxicity at 10 µM was -77.3%.

Turning to `COc1ccc(F)cc1C[S+]([O-])CC(=O)NCc1ccccc1C` (configuration not stated), the cytotoxicity at 10 µM is -0.907%.

In the case of `O=C1C[C@H]2[C@H](CCN2Cc2ccccn2)N1CC1CC1`, the cytotoxicity at 10 µM worked out at 5.8%.

As to `COc1ccccc1C(=O)Nc1ccc(OC2CCN(C)CC2)cc1`, the cytotoxicity at 10 µM was -4.85%.

As to `CC(=O)NC1CCCN(C(=O)CNc2cc(Cl)cc(Cl)c2)C1` (configuration not stated), the cytotoxicity at 10 µM is -1.68%.

Turning to `CCc1nccn1-c1cncc(C2CCCN2Cc2cccnc2)n1` (configuration not stated), the cytotoxicity at 10 µM was found to be 5.82%.

With `Cc1noc(C)c1C(=O)N1CCCC1c1c(C)nn(C)c1Cl` (configuration not stated), the cytotoxicity at 10 µM was -12.6%.

`Cc1ccc(C(=O)NCCNc2ncccc2C#N)c(=O)[nH]1`: the cytotoxicity at 10 µM is -7.44%.

Regarding `CC(C)c1cc(NC(=O)CNC2CCCN(c3cccnn3)C2)on1` (configuration not stated), the cytotoxicity at 10 µM was -1.79%.

For the compound `CC(C)=CCCC(C)CN1CCC(n2cc(C(C)(C)O)nn2)CC1` (configuration not stated), the cytotoxicity at 10 µM is -2.27%.

In the case of `O=C(N1CCCC1)N1CCN(CC2CC2)c2ncccc2C1`, the cytotoxicity at 10 µM was determined as 6.51%.

`CN1CCC(c2cccc(-c3cccc(C(=O)O)c3)n2)CC1`: the cytotoxicity at 10 µM is -6.55%.

`Cc1nnc([C@H]2C[C@@H]3CCN(Cc4cc(C)on4)C[C@H]3O2)[nH]1`: the cytotoxicity at 10 µM is -5.03%.

In the case of `Cc1nc2c(c(C)c1CC(=O)Nc1ccnn1C(C)C)c(=O)[nH]n2C`, the cytotoxicity at 10 µM worked out at 13%.

As to `CCc1ocnc1C(=O)N1CCOC(CCCC(C)C)C1` (configuration not stated), the cytotoxicity at 10 µM came to 4.29%.

`CNC(=O)C1(c2cnccn2)CCCN1C(=O)c1c(F)cccc1F` (configuration not stated): the cytotoxicity at 10 µM was -24.1%.

As for `Cc1cc(CN(C)C(=O)NC2CCN(Cc3ccccn3)CC2)no1`, the cytotoxicity at 10 µM is -17.4%.

As to `Cc1cccc(CN2C(=O)C[C@H]3[C@@H]2CCN3Cc2cccs2)n1`, the cytotoxicity at 10 µM was -79.6%.

On to `Cc1cn[nH]c1C1CCCCN1C(=O)CCc1c(C)n[nH]c1C` (configuration not stated), for which the cytotoxicity at 10 µM is -10.5%.

Consider `Cc1cccc(OCC(O)CN2CCN(c3nccs3)CC2)c1` (configuration not stated), for which the cytotoxicity at 10 µM was found to be 16.5%.

Consider `N#Cc1cn[nH]c1NCc1cc(Br)ccc1O`, for which the cytotoxicity at 10 µM is -7.29%.

Turning to `Cc1ccc(OCCSCCn2nc3ccccn3c2=O)cc1`, the cytotoxicity at 10 µM is 7%.

As to `CC(CC(F)(F)F)NCc1ccccc1-n1ccnc1` (configuration not stated), the cytotoxicity at 10 µM was 3.15%.

Regarding `O=C(C1CCOCC1)N1CCc2ncnc(-c3ccccc3)c2CC1`, the cytotoxicity at 10 µM was -6.09%.

Consider `CCOc1ccc(CN2CCC(c3nc(C)cc(C)n3)C2)cc1CO` (configuration not stated), for which the cytotoxicity at 10 µM stood at 2.75%.

With `CC(=O)N1CCN(c2cc(C3CCNCC3)ccn2)CC1`, the cytotoxicity at 10 µM was found to be 6.91%.

Regarding `Cc1nc(CN2CCN(C(=O)c3c(C)noc3C)CC2)cs1`, the cytotoxicity at 10 µM was -23.2%.

As for `O=C(NCCNC(=O)c1scnc1Cl)c1ccccc1`, the cytotoxicity at 10 µM is 8.45%.

In the case of `COCC(C)N1CCc2onc(-c3ccc(C(F)(F)F)cc3)c2C1` (configuration not stated), the cytotoxicity at 10 µM was -6.45%.

For `CCc1nc(C2CCCN(C(=O)c3cccc4c3ccn4C)C2)no1` (configuration not stated), the cytotoxicity at 10 µM was -14.4%.

`CC(C)CN(C)Cc1nc2c(cnn2C)c(=O)[nH]1`: the cytotoxicity at 10 µM was -12.3%.

On to `CO[C@H]1CN(Cc2nc3ccccc3n2C)CC[C@@]12CCCO2`, for which the cytotoxicity at 10 µM was determined as 2.5%.

With `CCOc1ccc(S(=O)(=O)NC(=O)CC2CCCO2)cc1` (configuration not stated), the cytotoxicity at 10 µM was -16.3%.

`CCc1nc(C2CCCN(C(=O)c3ccccc3F)C2)no1` (configuration not stated): the cytotoxicity at 10 µM was 2.64%.

For the compound `O=C(NCCc1ccccc1)NCC(O)c1cccs1` (configuration not stated), the cytotoxicity at 10 µM is -11.9%.

Take `O=C(O)c1cc(-c2ccncc2)cc(S(=O)(=O)NCc2ccccn2)c1`: the cytotoxicity at 10 µM was -51.9%.

For the compound `O=C(Cc1ccc(F)cc1)N1CCn2cc(Cn3cncn3)nc2C1`, the cytotoxicity at 10 µM was -74%.

Take `COC(=O)[C@@H](Nc1nc(C2CCCC2)nc2c1cnn2C)[C@@H](C)O`: the cytotoxicity at 10 µM is -50%.

As to `Cc1nc(CN2C[C@@H]3CN(C(=O)CC(F)(F)F)C[C@@H]3C2=O)cs1`, the cytotoxicity at 10 µM is -73.5%.

As for `COc1ccc(F)cc1S(=O)(=O)NCCn1cnc(C)cc1=O`, the cytotoxicity at 10 µM was -6.49%.

For `Cc1cc(C)c(CNC(=O)N2CCCC2c2ccccn2)c(=O)[nH]1` (configuration not stated), the cytotoxicity at 10 µM is 1.17%.

On to `CCN1CC2(CCN(CC3COCCO3)CC2)OC1=O` (configuration not stated), for which the cytotoxicity at 10 µM is -4.15%.

Turning to `CCC(C)(CC(=O)OC)NC(=O)c1ccc(C(C)=O)cc1` (configuration not stated), the cytotoxicity at 10 µM was -4.89%.

Consider `CC(C)c1nc(CN(C)C2CCN(CCc3ccncc3)C2)no1` (configuration not stated), for which the cytotoxicity at 10 µM is -28.4%.

With `CCN1C[C@@H]2CN(S(=O)(=O)c3cccs3)C[C@@H]2C1=O`, the cytotoxicity at 10 µM was -2.42%.

In the case of `COc1c(CNCc2ccccc2Cn2ccnc2)c(C)nn1C`, the cytotoxicity at 10 µM is -9.2%.

For the compound `CN(CC1CCCO1)c1nc(-c2cccnc2)nc2c1CCNCC2` (configuration not stated), the cytotoxicity at 10 µM is -4.68%.

For `Cc1cccc(OCCN2CCCC(c3cc(C(N)=O)[nH]n3)C2)c1` (configuration not stated), the cytotoxicity at 10 µM is -11.9%.

Turning to `O=C(NCCS(=O)(=O)N1CCc2ccccc21)c1c(O)cc(F)cc1F`, the cytotoxicity at 10 µM was 0.217%.

With `Cc1ccc(C2CSCCN2C(=O)c2ccncc2)cc1` (configuration not stated), the cytotoxicity at 10 µM came out at 2.96%.

Turning to `CC(=O)N1CCC(c2nc(Cc3ccccc3)no2)C1` (configuration not stated), the cytotoxicity at 10 µM was determined as 5.15%.

For `CC(C)(C)NS(=O)(=O)c1cc(NC(=O)C2CC2)ccc1F`, the cytotoxicity at 10 µM was -10.6%.

In the case of `CCOC(=O)COc1cccc(NC(=O)C2COCCO2)c1` (configuration not stated), the cytotoxicity at 10 µM is 7.01%.
